Screens as filed in PubChem.
DENV2 CPE = protects cells from dengue virus 2 cytopathic effect; 350,000 compounds, 1.7% hits; CPE inhibition, % at 9.99 µM; DENV2-infected cells, cytopathic effect rescue, plate reader; in the data active means CPE inhibition above about 20%, passing the limit was not always enough; inconclusive means no clear call, values can overlap the other calls; tested in BHK-21 cells;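 further: 0% = median of neutral control wells and 100% = median of positive control wells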
PglD DTNB = blocks C. jejuni PglD acetyltransferase activity; purified PglD enzyme, DTNB colorimetric CoA detection; inhibition, % at 12.5 µM; 360,000 compounds, 0.098% hits; in the data active means inhibition above about 16%, passing the limit was not always enough; inconclusive means no clear call, values can overlap the other calls
PGC1a acetyl inh = PGC1a acetylation modulation, inhibitor mode; AID 651687; 350,000 compounds, 0.17% hits; U2OS PGC1a acetylation, AlphaScreen anti-acetyl-lysine; with virally co-expressed GCN5 acetyltransferase; inhibition, % at 15.6 µM;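 active means every replicate shows inhibition of at least 40%; inconclusive means mean inhibition at least 40% but some replicate below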;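 further: 0% = neutral control wells and 100% = positive control wells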
FN deposit inh = fibronectin deposition inhibition; inhibition, % at 12.6 µM; AH1F fibroblasts, Alexa488-fibronectin deposition fluorescence, overnight; 350,000 compounds, 0.086% hits;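 active means mean inhibition across replicates of 30% or more, regardless of how many single replicates reach that level; inconclusive means mean under 30% yet at least half of replicates reach 30%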;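 further: positive control wells lacked labelled fibronectin entirely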
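material = AH1F fibroblast monolayer depositing Alexa488-labelled fibronectin into matrix | amount = 10000 AH1F cells/well | buffer or medium = DMEM plus 2% serum, read in PBS | incubation = 1 h cell adhesion before compound, then overnight fibronectin incubation | detection = fluorescence at 485 nm excitation, 525 nm emission | evaluation = percent inhibition as loss of matrix-bound fibronectin fluorescence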
Env fusion inh = blocks HIV Env-driven cell-cell fusion; HeLa-JRFL Env/CEM21 cell fusion, luciferase; inhibition, % at 12.3 µM; 360,000 compounds, 1.1% hits; AID 651610;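 active means mean replicate inhibition score of at least 50 and every replicate individually at or above 50; inconclusive means only one of the two criteria met; inactive means mean below 50 and not all replicates reaching 50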;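 further: 0% = plate neutral controls and 100% = maraviroc near 300 nM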
rRNA inh HTS = inhibits bacterial ribosomal RNA function over humanized ribosomes | AID 720706 | GFP signal change (wild-type ribosome), % (concentration not given with the values) | 350,000 compounds, 1.6% hits | E. coli WT GFP vs humanized-ribosome RFP mutants, fluorescence, 24 h; hits give low values; DMSO median 0, no signal -100;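 active means significant combined selectivity score with lowered wild-type GFP, culture density cut under 30%, mutant RFP and density less affected; inactive means any of these conditions unmet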
An asterisk follows results filed as active; u = inconclusive; x = no result shown; [ ] = dose if it differs, or a comment. Rows were chosen to be rich in hits. Some 3.5% of all compounds tested hit in one or more screens of this group.

SMILES	DENV2 CPE	PglD DTNB	PGC1a acetyl inh	FN deposit inh	Env fusion inh	rRNA inh HTS
CN1CCN(C(=O)C[C@@H]2CC[C@H]3[C@H](COc4ccc(NC(=O)C5CCCC5)cc4C(=O)N3C)O2)CC1	25.3*	x	x	0.1	x	0.7
CCCNC(=O)C[C@H]1CC[C@@H]2[C@H](COC[C@@H](O)CN2Cc2cccc(F)c2)O1	5.8	2.3	1.0	-9.4	x	-3.3
CCC1(c2ccccc2)NC(=O)N(CC(=O)Nc2ccccc2C(=O)N2CCCCC2)C1=O (centres undefined)	34.8*	-2.0	x	4.3	-30.0	7.0
C[C@H](CO)N1C[C@H](C)[C@@H](CN(C)Cc2ccccc2)Oc2cc(C3=CCCC3)ccc2S1(=O)=O	0.2	2.0	0.9	x	55.4*[16.7 µM]	1.1
Fc1ccc(C(c2nnnn2C2CCCC2)N2CCc3ccccc32)cc1 (centres undefined)	x	1.6	x	14.9	-70.9	x
Cc1ccc2nc(-c3ccc(NC(=S)NCC(C)(C)CN(C)C)cc3)sc2c1	-1.4	x	-27.3	8.1	-82.0	-36.5*
Cc1noc(C)c1NC(=O)N(C)C[C@H]1Oc2ccc(N(C)C)cc2C(=O)N([C@@H](C)CO)C[C@H]1C	21.2*	3.4	-1.7	x	1.7[16.7 µM]	-5.5
C[C@H](CO)N1C[C@H](C)[C@H](CN(C)C(=O)NC2CCCCC2)Oc2ccc(NS(C)(=O)=O)cc2C1=O	-5.2	9.1	6.5	x	x	6.9
Cc1ccc(S(=O)(=O)N(CC(=O)NCCC2=CCCCC2)Cc2ccccc2)cc1	x	-4.5	-18.3	x	104.4*	x
CCOC(=O)c1cnc(-n2nc(C)cc2C)nc1NC1CCCCC1	x	4.6	-3.4	x	105.2*	x
COc1cccc(N2CCN(c3ccc(S(=O)(=O)N4CCN(C)CC4)cc3[N+](=O)[O-])CC2)c1	-2.1	x	3.8	3.6	15.8	-23.0*
CCCC#Cc1ccc2c(c1)[C@@H]1[C@@H](CCN1S(=O)(=O)c1cn(C)cn1)[C@@H](CO)N2	x	x	x	-0.9	x	-4.6
COc1ccccc1C#Cc1ccc2c(c1)O[C@@H](CN(C)C(C)=O)[C@H](C)CN([C@H](C)CO)S2(=O)=O	5.0	-0.6	2.0	22.6	13.9[16.7 µM]	-2.4
O=C(Nc1nccs1)C(F)(F)C(F)(F)C(F)(F)C(=O)Nc1nccs1	3.8	1.4	7.9	0.6	-3.9	-26.9*
CN(C)c1ccc2c(c1)[C@@H]1C[C@H](CC(=O)NCc3ccc(-c4ccccc4)cc3)O[C@@H](CO)[C@@H]1O2	-12.7	7.9	-6.5	-17.0	80.5*[16.7 µM]	-7.9
COC(=O)c1cc(C(=O)c2c(C)cc3ccccn23)cc([N+](=O)[O-])c1	-2.5	-6.0	5.5	2.2	-7.0	-21.6*
C[C@@H]1CN([C@H](C)CO)C(=O)c2cccc(NS(C)(=O)=O)c2O[C@@H]1CN(C)C(=O)Nc1ccccc1	2.0	-3.1	-10.5	-2.8	x	3.7
COc1ccc(NC(=O)CSc2ccc3ccccc3c2)cc1S(=O)(=O)N1CCCCC1	0.5	x	x	-0.7	55.8*	-1.2
COc1ccc(CN(C)C[C@@H]2OCCCC[C@@H](C)Oc3ccc(NC(=O)Cc4ccccc4)cc3C(=O)N([C@@H](C)CO)C[C@H]2C)cc1	-4.3	3.7	0.4	x	-5.4[16.7 µM]	2.4
O=C(/C=C/c1ccccc1)CC(O)(c1ccccc1)C(F)(F)C(F)F (centres undefined)	2.3	-0.5	u	x	x	-31.9*
C[C@@H]1CN([C@H](C)CO)C(=O)c2cccc(NC(=O)Nc3ccccc3)c2O[C@H]1CN(C)S(=O)(=O)c1ccc(Cl)cc1	9.7	0.0	-4.3	x	x	-0.4
COc1ccc(-c2ccc([C@H]3[C@H]4CN(CC5CCOCC5)CCCCN4[C@H]3CO)cc2)cc1	0.1	10.5	0.2	x	x	3.2
